For data set [1] the following is noted: mice, cited from earlier work.
The conditions of data set [2]: rats, cited from earlier work.
The conditions of data set [3]: oral administration, rats; cited from earlier work.
The nature of data set [4]: Stock solution stability at −30 ± 10 °C. It is filed as physicochemical. Particulars: for observed conc. after storage: stock solution in methanol, 22 days; for observed conc. after storage / accuracy after storage: n = 3; for time stable in stock solution / accuracy after storage: stock solution; for accuracy after storage: 22 days (text: 20 days), vs fresh. A digest of the protocol: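 HHC and IS methanol stocks were diluted in methanol to 375 and 110 ng/mL (n = 3) and stored at −30 ± 10 °C for 22 days. Peak responses by LC-MS/MS were compared with freshly prepared stocks, and results were checked against nominal values (precision within 15%, accuracy within ±15%).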

Data set [5] is described as follows: Long-term stability of HHC in mice plasma at −30 ± 10 °C. Type of data set: in vitro ADME. Particulars: 20 days; for accuracy after storage / observed conc. after storage: n = 3. A digest of the protocol:
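Blank mouse plasma was spiked at 15 and 375 ng/mL (n = 3) and kept at −30 ± 10 °C for 20 days. Samples were then extracted with MTBE using butylparaben IS and quantified by LC-MS/MS against daily calibration curves. Results were compared with nominal values; acceptance was precision within 15% and accuracy within ±15%.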

Data set [6] in a line: Pharmacokinetics of HHC in plasma after single IP administration in mice. Type of data set: in vivo. Particulars: 40 mg/kg. The procedure, abridged: (§1)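 Male mice (18–22 g, acclimatised 1 week) received a single 40 mg/kg dose, IP or by oral gavage, in 0.1% DMSO diluted in 1% hydroxyethyl cellulose (10 μL/g). Four mice per time point (predose, 5–30 min, 1, 2, 4, 8, 24 h) were bled from the left ventricle under anaesthesia into EDTA. Plasma underwent MTBE extraction with butylparaben IS, then negative-ESI LC-MS/MS MRM. Noncompartmental analysis.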

Data set [7] is described as follows: Tissue distribution of HHC. It is filed as in vivo, mice. The conditions noted are these: male, mouse, ip, 40 mg/kg. The procedure, abridged: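 Mice were dosed 40 mg/kg IP in 0.1% DMSO/1% hydroxyethyl cellulose, and liver, kidney and brain were removed at the plasma sampling times (n = 4; brain n = 3). Tissues were homogenised 1:10 (w/w) in PBS. Brain was extracted like plasma; kidney and liver received acetone precipitation before MTBE extraction with butylparaben IS. Negative-ESI LC-MS/MS MRM, calibrated at 5–500 ng/mL. Noncompartmental parameters.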

A short description of data set [8]: Pharmacokinetics of HHC in plasma after single oral administration in mice. It is filed as in vivo. The conditions noted are these: 40 mg/kg. A digest of the protocol: as §1
The conditions of data set [9]: pH 7.4; cited from earlier work.
The mark [10] stands for this setting: after intravenous curcumin 20 mg/kg.

The structures appear in SMILES notation. Several values for one entry are separate records, joined by “and”; a condition that tells them apart may be missing. Identical values can stand only once. Like-named read-outs stand apart in the source and are kept apart here.

By Tmax is commonly meant the time at which the peak concentration occurs. One may read the half-life as the time in which the quantity being followed falls by half. Turning to `COc1cc(/C=C/C(=O)CC(=O)/C=C/c2ccc(O)c(OC)c2)ccc1O` [curcumin], the “AUC0–∞” value in data set [1] (setting [10]) is 107.0 ± 18.3 mg·min/L. Besides, the “T1/2,z” value in data set [1] (intravenous curcumin 20 mg/kg, plasma) is 0.538 ± 0.18 h. Further, the “elimination half-life (T1/2,β)” value in [2] (intravenous 10 mg/kg) is 0.742 ± 0.125 h. Besides, in [2] (oral 500 mg/kg), the time of peak concentration (Tmax) is 0.695 ± 0.09 h and the “elimination half-life (T1/2,β)” value was 0.468 ± 0.0933 h. Also, the oral bioavailability entry in [2] was “approximately 1%”. For the same compound, the half-life in [3] was 0.545 h.

Regarding `CCCCOC(=O)c1ccc(O)cc1` [IS, butylparaben, reference compound], in data set [4], the “time stable in stock solution” value is listed as “at least 22 days” and the accuracy after storage amounted to 101.80%. Moreover, the “observed conc. after storage” value in [4] (nominal 110.10 ng/mL) turned out to be 112.08 ± 0.90 ng/mL.

Regarding `COc1cc(CCC(=O)CC(=O)CCc2ccc(O)c(OC)c2)ccc1O` [tetrahydrocurcumin], in [1] (setting [10]), the “AUC0–∞” value is reported as 12.0 ± 4.0 mg·min/L and the detection in liver result is listed as “detectable”.

By Cmax is commonly meant the maximum level reached in the sampled fluid or tissue. Broadly, the MRT inf is a mean duration of stay, worked out from the concentration-time curve. A word on the MRT last: it is a mean duration of stay, worked out from the concentration-time curve. One may read the AUC(0-inf) as total exposure, with the tail of the curve extrapolated. High values mean more exposure, low ones less exposure. As a reminder, the AUC(0-t) is the area under the concentration-time curve up to a stated or last time point. Read a low AUC(0-t) as less exposure. For the compound `COc1cc(CCC(=O)CC(O)CCc2ccc(O)c(OC)c2)ccc1O` (stereo not shown) [HHC, hexahydrocurcumin], the “time stable in stock solution” value in [4] was “at least 22 days”. Also, the results for the “observed conc. after storage” value in [4] (nominal 375.00 ng/mL), in [5] (HQC nominal 375.00 ng/mL) and in [5] (LQC nominal 15.00 ng/mL) were 398.08 ± 1.45 ng/mL, 355.53 ± 34.51 ng/mL and 13.54 ± 1.03 ng/mL, respectively. The values for the accuracy after storage in [4], in data set [5] (HQC nominal 375.00 ng/mL) and in data set [5] (LQC nominal 15.00 ng/mL) were 106.15%, 94.81% and 90.27%, respectively. In data set [5], the “stability in plasma samples” value is on record as “stable”. Further, in [6] (mice, IP vs oral), the “Cmax after IP relative to oral administration” value was 47.90 times and 47.9 times. For the same compound, the maximum concentration (Cmax) was determined as 9300 ± 4290 ng/mL in data set [6] (male, mouse, ip); 120 ± 54.1 ng/mL in [7] (brain); 1700 ± 897 ng/mL in data set [7] (kidney); 194 ± 43.5 ng/mL in [8] (male, mouse, po). The MRT inf is 0.875 h in data set [6] (male, mouse, ip); 2.04 h in data set [7] (brain); 1.94 h in data set [7] (kidney); 2.67 h in data set [7] (liver); 2.58 h in [8] (male, mouse, po). For the same compound, the MRT last was 0.708 h in data set [6] (male, mouse, ip); 1.05 h in data set [7] (brain); 1.6 h in [7] (kidney); 2.6 h in [7] (liver); 1.61 h in [8] (male, mouse, po). Also, the half-life in data set [6] (male, mouse, ip, T1/2, IP 40 mg/kg, mice, n = 4) was ~1.52 h; in data set [6] (male, mouse, ip, half-life, IP 40 mg/kg, mice), ~1.52 h; in data set [7] (brain), 1.77 ± 0.98 h; in data set [7] (kidney), 1.7 ± 0.623 h; in data set [7] (liver) it was 1.74 ± 0.43 h; in [8] (male, mouse, po, T1/2, oral 40 mg/kg, mice, n = 4) it was ~2.17 h. For the same compound, in data set [8] (male, mouse, po, half-life, oral 40 mg/kg, mice), the half-life was ~2.17 h. Besides, the time of peak concentration (Tmax) in [6] (male, mouse, ip, Tmax, IP 40 mg/kg, mice, n = 4) was ~5 min; in data set [7] (brain) it was 5 min; in data set [7] (kidney) it was 6.3 min; in data set [7] (liver) it was 5 min; in [8] (male, mouse, po, Tmax, oral 40 mg/kg, mice, n = 4) it was ~0.25 h. Moreover, the AUC(0-inf) is 21.1 ng·h/mL in data set [7] (brain) and 142 ng·h/mL in [8] (male, mouse, po). Moreover, the AUC(0-t) in [7] (brain) was 18.7 ng·h/mL; in data set [8] (male, mouse, po) it was 127 ng·h/mL. Further, in data set [8] (oral vs IP, mice), the “percent relative bioavailability (AUC0–t oral / AUC0–t IP)” value turned out to be 12.28%. Further, the “stability compared with curcumin” value in data set [9] was “superior stability to curcumin”.

Consider `COc1cc(/C=C/C(=O)CC(=O)CCc2ccc(O)c(OC)c2)ccc1O` [dihydrocurcumin], for which, in data set [1] (setting [10]), the “AUC0–∞” value is given as 6.0 ± 1.2 mg·min/L and the detection in kidneys result is recorded as “present”.
